Results as given in ChEMBL document CHEMBL1138243, “Design of mechanism-based inhibitors of transthyretin amyloidosis: studies with biphenyl ethers and new structural templates” (J Med Chem, 2007).
The source made the active and inactive calls. The rule behind the calls is not given here.

How the values were obtained:
Transthyretin [1] = target: T1, Transthyretin (Homo sapiens, UniProt P02766); test: Inhibition of transthyretin fibril formation at pH 4.4 at 50 uM; format: functional; parameters: scale not given: the % may be the effect or the level left
[2] = Cytotoxicity against TTR-induced […] cells assessed as viability at 50 uM after 72 hrs; format: functional; details: Mus musculus, N2a, read-out: Activity
Transthyretin [3] = target: T1, Transthyretin; test: Inhibition of transthyretin fibril formation at pH 4.4 at 100 uM; format: functional
In short: (§1)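 Library screen of acid-mediated TTR fibril formation at pH 4.4 with inhibitor at 100 µM. TTR was at 7.2 µM.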

Transthyretin [4] = target: T1, Transthyretin; test: Inhibition of fibril elongation of preformed transthyretin at […] after 72 hrs by turbidity assay; format: functional
Neuro2a = test: Cytotoxicity against […] cells at 50 uM; format: functional, cell-based; details: Mus musculus
Transthyretin [5] = target: T1, Transthyretin; test: Inhibition of transthyretin amyloidosis assessed as fibril formation at 7.2 uM at pH 4.4 relative to control; format: functional; parameters: scale not given: the % may be the effect or the level left
In short: (§2)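 WT TTR tetramer (7.2 µM) in pH 7 phosphate/KCl/EDTA was preincubated 1 h at 25 °C with inhibitor (7.2 or 21.6 µM; 1:1 or 1:3) in 1% DMSO. It was then diluted with pH 4.4 acetate/KCl/EDTA buffer and held stagnant 72 h at 37 °C. Turbidity was read at 340 nm as % fibril formation versus untreated (100%). Mean of five experiments.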

Transthyretin [6] = target: T1, Transthyretin; test: Stabilization of urea-induced transthyretin dissociation at 5.4 uM at pH 7.2 after […] relative to control
Transthyretin [7] = target: T1, Transthyretin; test: Inhibition of transthyretin amyloidosis assessed as fibril formation pH 4.4 at 100 uM; format: functional; in short: as §1
Transthyretin [8] = target: T1, Transthyretin; test: Inhibition of transthyretin amyloidosis assessed as fibril formation at 21.6 uM at pH 4.4 relative to control; format: functional; parameters: scale not given: the % may be the effect or the level left; in short: as §2
Transthyretin [9] = target: T1, Transthyretin; test: Inhibition of transthyretin fibril formation assessed as turbidity at 21.6 uM at pH 4.4 after 3 hrs; format: functional
In short: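 Kinetics run with 7.2 µM TTR plus 21.6 µM inhibitor at pH 4.4, 37 °C. Turbidity at 340 nm was followed for 3 h. Initial fibrillization rate came from the linear slope of A340 versus time. Three experiments in triplicate.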

Transthyretin [10] = target: T1, Transthyretin; test: Stabilization of urea-induced transthyretin dissociation at 5.4 uM at pH 7.2 after 1 hr relative to control

| Structure (SMILES) | Activity (Transthyretin [1]) | inhibition (Transthyretin [3]) | percent fibril formation relative to control (Transthyretin [7]) | also measured |
| --- | --- | --- | --- | --- |
| O=C(O)c1ccc(Oc2ccc([N+](=O)[O-])cc2[N+](=O)[O-])c(O)c1 | 75% | – | – | – |
| Oc1ccccc1-c1nnc(S)o1 | – | 86.2% | 13.8% | viability at 50 µM [2]: 86%; Activity (Transthyretin [4]): Active; Activity (Neuro2a): Not toxic; Activity (Transthyretin [5]): 21%; Activity (Transthyretin [6]): < 5%; Activity (Transthyretin [8]): 0%; inhibition (Transthyretin [9]): > 80% |
| COc1cc(CCl)ccc1Oc1ccc(Cl)cc1Cl | 0% | – | – | viability at 50 µM [2]: 86%; Activity (Transthyretin [4]): Active; Activity (Neuro2a): Not toxic; Activity (Transthyretin [5]): 26%; Activity (Transthyretin [6]): < 5%; Activity (Transthyretin [8]): 0%; inhibition (Transthyretin [9]): > 80% |
| COc1cc(C=O)ccc1Oc1ccccc1 | 0% | – | – | viability at 50 µM [2]: 86%; Activity (Transthyretin [4]): Active; Activity (Neuro2a): Not toxic; Activity (Transthyretin [5]): 12%; Activity (Transthyretin [6]): < 5%; Activity (Transthyretin [8]): 0%; inhibition (Transthyretin [9]): > 80% |
| COc1cc(CCl)ccc1Oc1ccc([N+](=O)[O-])cc1[N+](=O)[O-] | 79% | – | – | – |
| Oc1cc(Cl)ccc1Oc1ccc(Cl)cc1Cl | 41% | – | – | Activity (Transthyretin [5]): 75%; Activity (Transthyretin [10]): 47%; Activity (Transthyretin [8]): 66%; inhibition (Transthyretin [9]): 62% |
| COc1cc(CO)ccc1Oc1ccccc1 | 61.2% | – | – | – |
| COc1cc(CO)ccc1Oc1ccc([N+](=O)[O-])cc1[N+](=O)[O-] | 28% | – | – | – |
| COc1cc(C(=O)O)ccc1Oc1ccc(Cl)cc1Cl | 0% | – | – | viability at 50 µM [2]: 86%; Activity (Transthyretin [4]): Active; Activity (Neuro2a): Not toxic; Activity (Transthyretin [5]): 10%; Activity (Transthyretin [6]): < 5%; Activity (Transthyretin [8]): 0%; inhibition (Transthyretin [9]): > 80% |
| O=Cc1ccc(Oc2ccc(Cl)cc2Cl)c(O)c1 | 0% | – | – | viability at 50 µM [2]: 86%; Activity (Transthyretin [4]): Active; Activity (Neuro2a): Not toxic; Activity (Transthyretin [5]): 0%; Activity (Transthyretin [6]): < 5%; Activity (Transthyretin [8]): 0%; inhibition (Transthyretin [9]): > 80% |
| COc1cc(C(=O)O)ccc1Oc1ccc([N+](=O)[O-])cc1[N+](=O)[O-] | 48% | – | – | – |
| Oc1cc(CCl)ccc1Oc1ccc(Cl)cc1Cl | 0% | – | – | viability at 50 µM [2]: 86%; Activity (Neuro2a): Not toxic; Activity (Transthyretin [5]): 5%; Activity (Transthyretin [6]): < 5%; Activity (Transthyretin [8]): 0%; inhibition (Transthyretin [9]): > 80% |
| OCc1ccc(Oc2ccc(Cl)cc2Cl)c(O)c1 | 11.5% | – | – | viability at 50 µM [2]: 86%; Activity (Transthyretin [4]): Active; Activity (Neuro2a): Not toxic; Activity (Transthyretin [5]): 12%; Activity (Transthyretin [6]): < 5%; Activity (Transthyretin [8]): 2.6%; inhibition (Transthyretin [9]): > 80% |
| N[C@H](Cc1cc(I)c(Oc2cc(I)c(O)c(I)c2)c(I)c1)C(=O)O | – | – | – | Activity (Transthyretin [5]): 48%; Activity (Transthyretin [10]): 27%; Activity (Transthyretin [8]): 7%; inhibition (Transthyretin [9]): 75% |
| O=C(Nc1nnc[nH]1)c1c(Cl)ccc(Cl)c1Cl | – | 88.5% | 11.5% | viability at 50 µM [2]: 86%; Activity (Transthyretin [4]): Active; Activity (Neuro2a): Not toxic; Activity (Transthyretin [5]): 11%; Activity (Transthyretin [6]): < 5%; Activity (Transthyretin [8]): 3.6%; inhibition (Transthyretin [9]): > 80% |
| O=C(NCc1ccco1)c1cc(Sc2cccc(Cl)c2)nc2ccccc12 | – | 39.3% | 60.7% | – |
| Cc1ccc2nc(Nc3nc(O)c4ccccc4n3)nc(C)c2c1 | – | 31.1% | 68.9% | – |
| COc1cc(CO)ccc1Oc1ccc([N+](=O)[O-])cc1 | 89.5% | – | – | – |
| O=C(O)c1ccc(Cl)c(N2C(=O)C3C4CCC(C4)C3C2=O)c1 (stereo in doubt; 33) | – | 37.8% | 62.2% | – |
| Cc1ccccc1C1=N/C(=C\c2sccc2C)C(=O)O1 | – | 0% | 115% | – |
| Cc1ccc2nc(NC(=O)c3ccccc3O)sc2c1 | – | 0% | 368% | – |
| O=C(O)CCc1nc(-c2cccs2)no1 | – | 67.9% | 32.1% | – |
| Oc1ccc(-c2nc3ncccn3c2Nc2ccc(Cl)cc2)cc1 | – | 0% | 135% | – |
| O=C1CSC(c2ccc(Cl)cc2Cl)N1c1ccc(Cl)cc1 (stereo not given) | – | 79.7% | 20.3% | – |

| Structure (SMILES) | Activity (Transthyretin [1]) | inhibition (Transthyretin [3]) | percent fibril formation relative to control (Transthyretin [7]) | also measured |
| --- | --- | --- | --- | --- |
| CCc1ccccc1NC(=S)N(CCN(C)C)Cc1cccs1 | – | 0% | 108% | – |
| O=[N+]([O-])c1ccc(Cl)cc1Sc1nc2ccccc2s1 | – | 91.8% | 8.2% | – |
| O=C1OC(c2ccc(Cl)cc2Cl)=N/C1=C\c1cccs1 | – | 0% | 136% | – |
| O=C(O)CCCCCN1C(=O)/C(=C/c2c[nH]c3ccccc23)SC1=S | – | 0% | 126% | – |
| O=Cc1ccc(Oc2ccccc2)c(O)c1 | 112% | – | – | – |
| Cc1ccc(/C=c2/sc3nc4ccccc4n3c2=O)cc1 | – | 0% | 125% | – |
| O=C(c1cc(-c2ccc(Cl)s2)nc2ccccc12)N1CCOCC1 | – | 0% | 156% | – |
| Cc1nc2c(ccc3ccccc32)c(O)c1CN1CCOCC1 | – | 30.4% | 69.6% | – |
| O=C(O)C1CSC(c2ccc([N+](=O)[O-])cc2)N1 (stereo not given) | – | 0% | 119% | – |
| O=Cc1ccc(Oc2ccc([N+](=O)[O-])cc2[N+](=O)[O-])c(O)c1 | 40.5% | – | – | – |
| CCCCN(CC)Cc1c(C)nc2ccc(Cl)cc2c1O | – | 20.3% | 79.7% | – |
| Cc1ccc(C2NC(C(=O)O)CS2)cc1 (stereo not given) | – | 85.7% | 14.3% | – |
| Cc1nc2c(ccc3ccccc32)c(O)c1CN1CCCC1 | – | 33.1% | 66.9% | – |
| O=C1/C(=C\c2ccco2)SC(=S)N1c1cccc(F)c1 | – | 0% | 340% | – |
| Cc1nc2c(ccc3ccccc32)c(O)c1CN(C)Cc1ccccc1 | – | 0% | 105% | – |
| COc1cc(/C=C2\SC(=S)N(c3ccc(O)cc3)C2=O)ccc1O | – | 0% | 230% | – |
| O=C(O)C1CSC(c2ccc(O)cc2)N1 (stereo not given) | – | 0% | 120% | – |
| O=c1c2ccccc2nc2sc(Nc3ccc(F)cc3F)nn12 | – | 102% | -2.03% | – |
| COc1cc(C=O)ccc1Oc1ccc([N+](=O)[O-])cc1[N+](=O)[O-] | 66% | – | – | – |
| COc1cc(COC(C)=O)ccc1Oc1ccc([N+](=O)[O-])cc1[N+](=O)[O-] | 69% | – | – | – |
| CCC(=O)NC(c1ccc2c(c1)OCO2)c1cc(Cl)c2cccnc2c1O (stereo not given) | – | 58.1% | 41.9% | – |
| CC(C)C(=O)NC(c1ccccc1)c1ccc2cccnc2c1O (stereo not given) | – | 95.4% | 4.6% | – |
| Nc1nc(Cl)cc(Oc2ccccc2F)n1 | – | 47.6% | 52.4% | – |
| Cn1c(=O)c2c(nc(Oc3ccc(-n4cnnn4)cc3)n2C)n(C)c1=O | – | 0% | 155% | – |
